How the values were obtained:
[1] = In vivo inhibitory activity against Matrix metalloprotease enzyme by dialysis implant assay, value is relative to activity of CGS-27023 (35+/-3) at 25 mg/kg. po; assay type: functional
Collagenase 3 = Collagenase 3 (Homo sapiens, UniProt P45452)
[2] = biological target: T1, Disintegrin and metalloproteinase domain-containing protein 17 (Homo sapiens, UniProt P78536); assay: Inhibition of Tumor necrosis factor alpha converting enzyme (TACE) at 10 uM
Summary of the method: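 Dose–response curves were not generated when inhibition was below 60% at 10 μM.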

[3] = In vivo inhibitory activity against Matrix metalloprotease enzyme by dialysis implant assay, value is relative to activity of CGS-27023 (43+/-2) at 25 mg/kg. po; assay type: functional
[4] = In vivo inhibition of Matrix metalloprotease enzyme by Sponge-wrapped cartilage assay, value is relative to activity of RS-130830 (40+/-2) at 10 mg/kg. po. bid; assay type: functional
[5] = biological target: Matrix metalloproteinase-9 (Homo sapiens, UniProt P14780); assay: In vitro inhibitory activity against matrix metalloprotease-9.
[6] = In vivo inhibitory activity against Matrix metalloprotease enzyme by dialysis implant assay, value is relative to activity of CGS-27023 (53+/-3) at 25 mg/kg. po; assay type: functional
Interstitial collagenase = biological target: T2, Interstitial collagenase (Homo sapiens, UniProt P03956); assay: In vitro inhibitory activity against matrix metalloprotease-1
T2 sequence (P03956 whole entry): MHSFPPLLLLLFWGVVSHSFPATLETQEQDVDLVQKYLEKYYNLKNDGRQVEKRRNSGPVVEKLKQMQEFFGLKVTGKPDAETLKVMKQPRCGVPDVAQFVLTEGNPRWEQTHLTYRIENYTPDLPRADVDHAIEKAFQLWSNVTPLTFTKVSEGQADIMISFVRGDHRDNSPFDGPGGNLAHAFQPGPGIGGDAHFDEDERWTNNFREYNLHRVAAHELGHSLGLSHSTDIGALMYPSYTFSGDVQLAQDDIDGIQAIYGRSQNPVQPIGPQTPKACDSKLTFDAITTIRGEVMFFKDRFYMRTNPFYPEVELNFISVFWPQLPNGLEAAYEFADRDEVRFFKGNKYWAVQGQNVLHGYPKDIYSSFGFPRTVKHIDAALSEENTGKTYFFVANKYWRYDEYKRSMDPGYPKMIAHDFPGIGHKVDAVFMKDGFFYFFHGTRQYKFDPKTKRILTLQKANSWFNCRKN

[7] = In vivo inhibitory activity against Matrix metalloprotease enzyme by dialysis implant assay, value are relative to activity of CGS-27023 (41+/-4) at 25 mg/kg. po; assay type: functional
[8] = biological target: T1, Disintegrin and metalloproteinase domain-containing protein 17; assay: In vitro inhibitory activity against tumor necrosis factor alpha converting enzyme (TACE).
Rattus norvegicus = assay: In vivo inhibition of Matrix metalloprotease enzyme by Sponge-wrapped cartilage assay at 25 mg/kg. po. qd; assay type: functional

Chain of Matrix metalloproteinase-9 (P14780 whole entry): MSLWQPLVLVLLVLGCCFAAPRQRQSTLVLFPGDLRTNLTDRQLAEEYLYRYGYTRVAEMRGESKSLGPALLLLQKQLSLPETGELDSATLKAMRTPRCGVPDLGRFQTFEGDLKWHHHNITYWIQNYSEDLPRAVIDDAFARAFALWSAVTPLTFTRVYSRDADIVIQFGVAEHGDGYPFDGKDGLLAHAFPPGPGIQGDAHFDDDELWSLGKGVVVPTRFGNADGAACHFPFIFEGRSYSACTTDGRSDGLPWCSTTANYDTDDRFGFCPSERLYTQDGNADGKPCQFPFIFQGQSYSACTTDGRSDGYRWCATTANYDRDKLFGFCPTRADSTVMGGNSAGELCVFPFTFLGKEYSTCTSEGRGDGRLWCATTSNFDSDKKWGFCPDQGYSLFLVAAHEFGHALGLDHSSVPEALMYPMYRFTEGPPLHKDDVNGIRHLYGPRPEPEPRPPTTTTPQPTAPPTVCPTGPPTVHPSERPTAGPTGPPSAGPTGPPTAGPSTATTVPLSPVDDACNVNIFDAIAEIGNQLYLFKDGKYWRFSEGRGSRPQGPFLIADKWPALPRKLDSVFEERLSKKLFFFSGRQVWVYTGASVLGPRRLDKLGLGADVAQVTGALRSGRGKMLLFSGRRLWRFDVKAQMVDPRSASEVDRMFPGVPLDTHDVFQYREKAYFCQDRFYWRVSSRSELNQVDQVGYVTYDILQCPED
T1 sequence (P78536 whole entry, the tested form may be a part): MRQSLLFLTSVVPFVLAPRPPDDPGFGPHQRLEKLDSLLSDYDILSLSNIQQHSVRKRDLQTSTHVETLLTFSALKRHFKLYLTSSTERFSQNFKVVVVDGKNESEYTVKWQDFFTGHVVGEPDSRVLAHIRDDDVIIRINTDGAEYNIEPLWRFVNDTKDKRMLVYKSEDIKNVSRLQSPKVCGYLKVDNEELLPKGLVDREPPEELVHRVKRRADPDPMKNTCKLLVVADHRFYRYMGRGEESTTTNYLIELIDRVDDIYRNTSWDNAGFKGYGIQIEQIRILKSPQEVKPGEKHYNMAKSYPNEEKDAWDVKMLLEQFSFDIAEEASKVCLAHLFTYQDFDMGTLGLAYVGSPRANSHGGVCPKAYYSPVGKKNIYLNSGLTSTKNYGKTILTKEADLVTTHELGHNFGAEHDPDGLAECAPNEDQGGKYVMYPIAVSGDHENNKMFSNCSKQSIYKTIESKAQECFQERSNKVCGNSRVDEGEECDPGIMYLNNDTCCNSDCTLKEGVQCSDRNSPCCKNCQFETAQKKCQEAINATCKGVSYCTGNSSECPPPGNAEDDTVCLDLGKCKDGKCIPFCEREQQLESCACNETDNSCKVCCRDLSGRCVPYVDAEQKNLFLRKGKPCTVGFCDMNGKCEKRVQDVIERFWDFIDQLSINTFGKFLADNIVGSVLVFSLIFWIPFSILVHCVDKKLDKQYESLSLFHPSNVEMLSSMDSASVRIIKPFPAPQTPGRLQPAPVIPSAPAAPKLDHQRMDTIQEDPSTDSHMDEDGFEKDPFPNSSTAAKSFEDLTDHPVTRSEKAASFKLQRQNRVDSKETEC

With `CCCCOc1ccc(S(=O)(=O)C2(C(=O)NO)CCN(Cc3ccc(F)cc3)CC2)cc1` the inhibition in vivo at 25 mg/kg [1] was 48%, the IC50 (Collagenase 3) was 5 nM and the inhibition [2] was 39%.

`CCCCOc1ccc(S(=O)(=O)C2(C(=O)NO)CCN(C)CC2)cc1` gave an inhibition in vivo at 25 mg/kg [3] of 64%, an inhibition in vivo at 10 mg/kg [4] of 12% and an IC50 (Collagenase 3) of 2 nM. The IC50 [5] was 10 nM.

`COc1ccc(S(=O)(=O)C2(C(=O)NO)CCN(CCCc3ccccc3)CC2)cc1` showed an IC50 [5] of 13 nM and an inhibition in vivo at 25 mg/kg [6] of 9%.

In the case of `COc1ccc(S(=O)(=O)C2(C(=O)NO)CCN(Cc3ccc(-c4cccs4)cc3)CC2)cc1`, the IC50 (Interstitial collagenase) is reported as 531 nM, the inhibition in vivo at 25 mg/kg [7] is reported as 12% and the IC50 (Collagenase 3) is reported as 3 nM. For the same compound, the IC50 [8] was 273 nM and the IC50 [5] was 11 nM.

Work on `COc1ccc(S(=O)(=O)C(C)(Cc2ccc(OCCN3CCCCC3)cc2)C(=O)NO)cc1` (stereo not given) yielded a Protection (Rattus norvegicus) of 68%.

Reference: ChEMBL document CHEMBL1145787, “Synthesis and structure-activity relationship of N-substituted 4-arylsulfonylpiperidine-4-hydroxamic acids as novel, orally active matrix metalloproteinase inhibitors for the treatment of osteoarthritis” (J Med Chem, 2003)
